The results in this text go back to ChEMBL document CHEMBL2321834 (J Med Chem, 2013).

The term inhibition denotes the percentage by which the read-out fell short of the control. A higher inhibition goes with strong suppression. One may read the pIC50 as the negative decadic logarithm of the IC50, by convention in mol/L.

Assay [1] has as its target T1, 17-beta-hydroxysteroid dehydrogenase type 1 (Homo sapiens) (UniProt P14061).
T1 sequence (whole entry): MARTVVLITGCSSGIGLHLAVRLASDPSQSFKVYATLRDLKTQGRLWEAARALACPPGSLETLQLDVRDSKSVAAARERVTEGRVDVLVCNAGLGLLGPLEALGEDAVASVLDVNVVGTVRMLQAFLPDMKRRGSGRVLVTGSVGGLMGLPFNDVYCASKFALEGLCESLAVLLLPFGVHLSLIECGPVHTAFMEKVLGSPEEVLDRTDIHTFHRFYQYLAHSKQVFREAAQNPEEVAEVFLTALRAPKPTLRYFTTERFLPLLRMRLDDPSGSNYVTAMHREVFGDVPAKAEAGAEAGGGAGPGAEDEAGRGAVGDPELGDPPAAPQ
As to conditions: at 1 µM.

Assay [2] addresses Estrogen receptor beta (Homo sapiens) (UniProt Q92731). Put plainly: Displacement of [3H]E2 from human recombinant ERbeta after 1 hr by scintillation counting analysis relative to E2. The gist of the method: (§1)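 Competitive binding assay against ERα and ERβ, with E2 as internal reference.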
In general terms: Loss of bound radioactivity is the signal in a displacement assay; it reports binding, not function.

In assay [3] the target is T2, 17-beta-hydroxysteroid dehydrogenase type 1 (Homo sapiens, UniProt P14061).
T2 sequence (P14061 whole entry): T1 sequence (whole entry)
Put plainly: Inhibition of 17beta-HSD1 in human placental cytosolic fraction using [3H]E1 as substrate assessed as formation of E2 by HPLC analysis.

Assay [4] concerns the target T3, 17-beta-hydroxysteroid dehydrogenase type 2 (Homo sapiens) (UniProt P37059).
T3 sequence (whole entry): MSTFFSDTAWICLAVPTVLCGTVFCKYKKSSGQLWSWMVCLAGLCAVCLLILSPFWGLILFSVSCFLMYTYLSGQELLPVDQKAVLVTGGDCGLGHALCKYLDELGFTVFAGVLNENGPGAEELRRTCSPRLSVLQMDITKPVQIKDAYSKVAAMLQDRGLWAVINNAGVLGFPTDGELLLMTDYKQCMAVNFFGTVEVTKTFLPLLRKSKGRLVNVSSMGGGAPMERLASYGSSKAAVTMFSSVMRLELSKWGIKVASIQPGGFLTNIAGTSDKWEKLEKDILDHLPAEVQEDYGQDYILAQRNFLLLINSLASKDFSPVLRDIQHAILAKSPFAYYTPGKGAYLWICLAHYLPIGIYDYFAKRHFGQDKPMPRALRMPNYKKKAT
As to conditions: Placenta, Microsomal, at 1 µM.

For assay [5], the target named is T4, Estrogen receptor (Homo sapiens) (UniProt P03372).
T4 sequence (whole entry): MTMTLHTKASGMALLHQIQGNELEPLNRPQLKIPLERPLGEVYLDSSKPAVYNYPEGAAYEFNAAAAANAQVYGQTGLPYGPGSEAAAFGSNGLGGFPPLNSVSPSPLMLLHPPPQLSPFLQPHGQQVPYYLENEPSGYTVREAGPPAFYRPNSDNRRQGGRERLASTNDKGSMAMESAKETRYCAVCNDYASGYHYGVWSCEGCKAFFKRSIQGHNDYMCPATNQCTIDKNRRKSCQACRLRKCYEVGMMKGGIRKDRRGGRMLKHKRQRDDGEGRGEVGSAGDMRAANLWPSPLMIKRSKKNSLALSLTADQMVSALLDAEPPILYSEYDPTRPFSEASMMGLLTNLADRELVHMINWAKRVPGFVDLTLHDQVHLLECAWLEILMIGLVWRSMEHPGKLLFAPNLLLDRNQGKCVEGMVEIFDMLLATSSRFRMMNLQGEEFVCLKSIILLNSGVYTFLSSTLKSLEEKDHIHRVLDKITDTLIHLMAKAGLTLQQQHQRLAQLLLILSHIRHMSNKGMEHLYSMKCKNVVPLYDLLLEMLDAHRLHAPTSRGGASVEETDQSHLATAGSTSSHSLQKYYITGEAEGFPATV
Put plainly: Displacement of [3H]E2 from human recombinant ERalpha after 1 hr by scintillation counting analysis relative to E2. The method in brief:
as §1

Assay [6] is filed under the species Homo sapiens. The assay is described as follows: Selectivity ratio of IC50 for 17beta-HSD1 in human placental microsomal fraction to IC50 for 17beta-HSD2 in human placental microsomal fraction. The class given is microsomes. Particulars: Microsome.
Assay [7] addresses T3, 17-beta-hydroxysteroid dehydrogenase type 2 (Homo sapiens). Put plainly: Inhibition of 17beta-HSD2 in human MDA-MB-231 cells using [3H]E2 as substrate at 1 uM after 6 hrs by HPLC analysis. The class given is cell-based.

Molecules are shown by their SMILES. pIC50: −log10 of the molar value.

Estrogen receptor beta (Homo sapiens), sequence (Q92731 whole entry): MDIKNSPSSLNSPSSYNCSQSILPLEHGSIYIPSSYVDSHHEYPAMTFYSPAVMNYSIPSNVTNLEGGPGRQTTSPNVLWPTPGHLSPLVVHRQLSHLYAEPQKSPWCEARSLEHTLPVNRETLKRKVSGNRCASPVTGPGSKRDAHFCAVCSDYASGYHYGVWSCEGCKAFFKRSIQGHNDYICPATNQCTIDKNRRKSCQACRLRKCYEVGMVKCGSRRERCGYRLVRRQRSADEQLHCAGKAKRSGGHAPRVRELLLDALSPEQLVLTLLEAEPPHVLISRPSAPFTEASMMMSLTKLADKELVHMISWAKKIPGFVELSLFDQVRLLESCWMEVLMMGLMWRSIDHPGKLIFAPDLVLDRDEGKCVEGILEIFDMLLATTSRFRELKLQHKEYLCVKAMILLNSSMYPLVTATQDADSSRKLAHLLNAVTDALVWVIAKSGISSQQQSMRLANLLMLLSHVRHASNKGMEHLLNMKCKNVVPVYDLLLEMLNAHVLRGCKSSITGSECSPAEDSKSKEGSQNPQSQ

For `COc1cccc(N(C)C(=O)c2ccc(-c3ccc(OC)c(F)c3)s2)c1`, the results for the inhibition in assay [1] and in assay [4] were 15% and 72%, respectively. Further, the RBA in assay [2] and in assay [5] was below 0.1% each time. For the same molecule, the negative logarithm of the IC50 (pIC50) in assay [3] is below 4.40.

On to `COc1cccc(N(C)C(=O)c2ccc(-c3cccc(N(C)C)c3)s2)c1`, for which the inhibition in assay [1] was 11%; in assay [4], 82%; in assay [7] it was 71%. In assay [6], the Ratio IC50 came out at 63. Moreover, the RBA in assay [2] and in assay [5] was below 0.1% throughout.
